Among the data in ChEMBL document CHEMBL1806374, “Synthesis, characterization and cytotoxicity of some novel 1,3-disubstituted-2,3-dihydro-2-iminobenzimidazoles” (Eur J Med Chem, 2011) are EC50 and IC50 values, retold here.

Experiment [1] is described as follows: Antiproliferative activity against at human Splenocytes after 24 hrs by MTS assay. The format is cell-based. The following applies: Splenocyte. The method in brief:
(§1)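 Cells were seeded at 2 × 10⁴ per well. After 24 h the monolayers were washed and overlaid with medium containing compound, from a 0.5 mg/ml DMSO stock diluted 1:10 to 1:10 000. Untreated medium served as control. After 24 h, MTS was added for 2 h at 37 °C in 5% CO2, and A490 was read. Viability was expressed as % of control, averaged over three independent assays, and IC50/EC50 were taken from the plotted curves.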

Experiment [2] has as its system HT-29. As to the kind of experiment: Antiproliferative activity against human HT-29 cells after 24 hrs by MTS assay. The format is functional, cell-based. Particulars: HT-29, 24 h. The procedure, abridged:
as §1

Experiment [3] relates to MDA-MB-231. As to the kind of experiment: Cytotoxicity against human MDA-MB-231 cells after 24 hrs by MTS assay. It is filed as functional, cell-based. The following applies: MDA-MB-231, 24 h. The method in brief: as §1
The subject of experiment [4] is MDA-MB-231. As to the kind of experiment: Antiproliferative activity against human MDA-MB-231 cells after 24 hrs by MTS assay. The following applies: MDA-MB-231, 24 h. The format is functional, cell-based. The method in brief: as §1
For experiment [5], the system named is HT-29. As to the kind of experiment: Cytotoxicity against human HT-29 cells after 24 hrs by MTS assay. The format is functional, cell-based. Particulars: HT-29, 24 h. The method in brief:
as §1

Experiment [6] is described as follows: Cytotoxicity against human Splenocytes after 24 hrs by MTS assay. It is filed as cell-based. The following applies: Splenocyte. The procedure, abridged: as §1

Regarding `CCOC(=O)Cn1c(=N)n(CC(=O)OCC)c2ccccc21`, the values for the concentration for a half-maximal effect (EC50) in experiment [1] and in experiment [2] were 14.3 nM and 2.37 nM, respectively. The IC50 in experiment [3] was 1.15 nM.

`N=c1n(CCCc2ccccc2)c2ccccc2n1CCCc1ccccc1`: the concentration giving a half-maximal response (EC50) in experiment [4] came out at 1.39 nM; in experiment [1] it was 14.1 nM. The IC50 in experiment [5] worked out at 9.26 nM.

For the compound `CCOC(=O)C(C)N1C2=NC(=O)C(C)N2c2ccccc21` (stereo not drawn), the EC50 in experiment [4] was 2.02 nM; in experiment [1] it was 0.542 nM; in experiment [2], 5.68 nM.

Turning to `N=c1n(CC(=O)NCCCN)c2ccccc2n1CC(=O)NCCCN`, the IC50 in experiment [5] amounted to 0.56 nM; in experiment [3], 0.123 nM. In experiment [1], the EC50 turned out to be 0.05 nM.

In the case of `N=c1n(CC(=O)NCc2ccccc2)c2ccccc2n1CC(=O)NCc1ccccc1`, the EC50 is 7.74 nM in experiment [1] and 0.205 nM in experiment [2]. In experiment [3], this compound came in with a 50% inhibitory concentration (IC50) of 1.65 nM.

With `CN1CCN(C(=O)Cn2c(=N)n(CC(=O)N3CCN(C)CC3)c3ccccc32)CC1`, the midpoint of the response in experiment [4], the EC50, lay at 1.59 nM. Besides, the IC50 in experiment [5] was determined as 0.013 nM; in experiment [6], 1.38 nM.

Regarding `N=c1n(CC(=O)N/N=C/c2ccc(F)cc2)c2ccccc2n1CC(=O)N/N=C/c1ccc(F)cc1`, the concentration giving a half-maximal response (EC50) in experiment [1] was 16.9 nM; in experiment [2] it was 4.3 nM.

Take `N=c1n(CC(=O)N/N=C/c2cccc(F)c2)c2ccccc2n1CC(=O)N/N=C/c1cccc(F)c1`: the figures for the half-maximal effective concentration (EC50) in experiment [4], in experiment [1] and in experiment [2] were 0.002 nM, 11 nM and 3.51 nM, respectively.
